Source: ChEMBL document CHEMBL3580574, “Design, Synthesis, and Biological Evaluation of Hexacyclic Tetracyclines as Potent, Broad Spectrum Antibacterial Agents” (J Med Chem, 2015)
≈ marks a conversion by molar mass, not a printed value.

Key:
Assay type in all cases: functional
Burkholderia cenocepacia = experiment: Antibacterial activity against Burkholderia cenocepacia 240 assessed as bacterial growth inhibition by susceptibility testing assay
Outline: (§1)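 Medium supplemented with lysed horse blood where appropriate. Compound stocks prepared and serially diluted in sterile deionized water. Runs were accepted against QC ranges for comparator antibiotics and ATCC QC strains.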

Pseudomonas aeruginosa = experiment: Antibacterial activity against Pseudomonas aeruginosa 555 BAA-47 assessed as bacterial growth inhibition by susceptibility testing assay; conditions: Pseudomonas aeruginosa, 555 BAA-47; read-out: MIC
Outline: as §1, with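 “Broth microdilution MIC per CLSI in cation-adjusted Mueller Hinton broth, made fresh and held at 4 °C before testing. Medium” for “Medium”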

Enterococcus faecalis = experiment: Antibacterial activity against tet(M) tetracycline-resistant Enterococcus faecalis 327 assessed as bacterial growth inhibition by susceptibility testing assay
Outline: (§2)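 Broth microdilution MIC per CLSI in 96-well plates; compound stocks prepared and serially diluted in sterile deionized water; cation-adjusted Mueller Hinton broth prepared fresh and held at 4 °C before testing, supplemented with lysed horse blood as appropriate; runs accepted when comparator antibiotics fell within QC ranges for appropriate ATCC quality control strains.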

Escherichia coli [1] = experiment: Antibacterial activity against Escherichia coli 107 ATCC 25922 assessed as bacterial growth inhibition by susceptibility testing assay
Outline: as §1, with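 “Broth microdilution MIC per CLSI in cation-adjusted Mueller Hinton broth, made fresh and held at 4 °C before testing. Medium” for “Medium”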

Enterobacter cloacae = experiment: Antibacterial activity against tet(A) tetracycline-resistant Enterobacter cloacae 603 assessed as bacterial growth inhibition by susceptibility testing assay; outline: as §2
Klebsiella pneumoniae = experiment: Antibacterial activity against Klebsiella pneumoniae 457 harboring CTX-M-15 gene assessed as bacterial growth inhibition by susceptibility testing assay; conditions: Klebsiella pneumoniae, 457; read-out: MIC; outline: as §2
Acinetobacter baumannii = experiment: Antibacterial activity against tet(B) tetracycline-resistant Acinetobacter baumannii 250 assessed as bacterial growth inhibition by susceptibility testing assay; outline: as §2
Staphylococcus aureus [2] = experiment: Antibacterial activity against tet(K) tetracycline-resistant Staphylococcus aureus 158 assessed as bacterial growth inhibition by susceptibility testing assay; conditions: Staphylococcus aureus, 158; read-out: MIC
Staphylococcus aureus [3] = experiment: Antibacterial activity against methicillin-resistant, tet(M) tetracycline-resistant Staphylococcus aureus 161 assessed as bacterial growth inhibition by susceptibility testing assay; outline: as §2
Streptococcus pneumoniae = experiment: Antibacterial activity against tet(M) tetracycline-resistant Streptococcus pneumoniae 160 assessed as bacterial growth inhibition by susceptibility testing assay
Escherichia coli [4] = experiment: Antibacterial activity against tet(A) tetracycline-resistant Escherichia coli 155 assessed as bacterial growth inhibition by susceptibility testing assay; conditions: Escherichia coli, 155; read-out: MIC; outline: as §2
Staphylococcus aureus [5] = experiment: Antibacterial activity against Staphylococcus aureus 101 ATCC 29213 assessed as bacterial growth inhibition by susceptibility testing assay; conditions: Staphylococcus aureus, 101 ATCC 29213; read-out: MIC
Outline: as §1, with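 “Broth microdilution MIC per CLSI in cation-adjusted Mueller Hinton broth, made fresh and held at 4 °C before testing. Medium” for “Medium”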

[6] = system: Stenotrophomonas maltophilia; experiment: Antibacterial activity against Stenotrophomonas maltophilia 256 assessed as bacterial growth inhibition by susceptibility testing assay; outline: as §1
Proteus mirabilis = experiment: Antibacterial activity against Proteus mirabilis 385 assessed as bacterial growth inhibition by susceptibility testing assay
Outline: as §1, with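 “Broth microdilution MIC per CLSI in cation-adjusted Mueller Hinton broth, made fresh and held at 4 °C before testing. Medium” for “Medium”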

Enterococcus faecium = experiment: Antibacterial activity against tet(M) tetracycline-resistant Enterococcus faecium 404 assessed as bacterial growth inhibition by susceptibility testing assay
[7] = Burkholderia cenocepacia, 240, read-out: MIC
[8] = Enterococcus faecalis, 327, read-out: MIC
[9] = Escherichia coli, 107 ATCC 25922, read-out: MIC
[10] = Enterobacter cloacae, 603, read-out: MIC
[11] = Acinetobacter baumannii, 250, read-out: MIC
[12] = Staphylococcus aureus, 161, read-out: MIC
[13] = Streptococcus pneumoniae, 160, read-out: MIC
[14] = Stenotrophomonas maltophilia, 256, read-out: MIC
[15] = Proteus mirabilis, 385, read-out: MIC
[16] = Enterococcus faecium, 404, read-out: MIC

Compound	MIC (Burkholderia cenocepacia; [7])	MIC (Pseudomonas aeruginosa)	MIC (Enterococcus faecalis; [8])	MIC (Escherichia coli [1]; [9])	MIC (Enterobacter cloacae; [10])	MIC (Klebsiella pneumoniae)	MIC (Acinetobacter baumannii; [11])	MIC (Staphylococcus aureus [2])	MIC (Staphylococcus aureus [3]; [12])	MIC (Streptococcus pneumoniae; [13])	MIC (Escherichia coli [4])	MIC (Staphylococcus aureus [5])	MIC [6, 14]	MIC (Proteus mirabilis; [15])	MIC (Enterococcus faecium; [16])	other results
CC1C[C@H]2CNc3c(O)c4c(c(OC(F)(F)F)c3[C@H]2N1C)C[C@H]1C[C@H]2[C@H](N(C)C)C(O)=C(C(N)=O)C(=O)[C@@]2(O)C(O)=C1C4=O (stereo not given in full)	16 µg/mL (≈ 25.7 µM)	8 µg/mL (≈ 12.8 µM)	≤ 0.0156 µg/mL	≤ 0.0156 µg/mL	2 µg/mL (≈ 3.21 µM)	2 µg/mL (≈ 3.21 µM)	1 µg/mL (≈ 1.61 µM)	≤ 0.0156 µg/mL	0.0312 µg/mL (≈ 0.0501 µM)	≤ 0.0156 µg/mL	0.0625 µg/mL (≈ 0.1 µM)	0.0312 µg/mL (≈ 0.0501 µM)	0.25 µg/mL (≈ 0.402 µM)	2 µg/mL (≈ 3.21 µM)	0.0312 µg/mL (≈ 0.0501 µM)	–
CN(C)[C@@H]1C(O)=C(C(N)=O)C(=O)[C@@]2(O)C(O)=C3C(=O)c4c(O)c5c(c(OC(F)(F)F)c4C[C@H]3C[C@@H]12)C1NCCC1CN5 (mixture of isomers)	> 32 µg/mL	32 µg/mL	0.5 µg/mL	0.5 µg/mL	8 µg/mL	2 µg/mL	> 32 µg/mL	0.25 µg/mL	2 µg/mL	0.25 µg/mL	2 µg/mL	0.5 µg/mL	16 µg/mL	4 µg/mL	0.25 µg/mL	–
CN(C)[C@@H]1C(O)=C(C(N)=O)C(=O)[C@@]2(O)C(O)=C3C(=O)c4c(O)c5c(c(F)c4C[C@H]3C[C@@H]12)C1NCCC1CN5 (mixture of isomers)	> 32 µg/mL	32 µg/mL	2 µg/mL	0.5 µg/mL	8 µg/mL	2 µg/mL	> 32 µg/mL	0.5 µg/mL	4 µg/mL	0.5 µg/mL	1 µg/mL	2 µg/mL	> 32 µg/mL	0.5 µg/mL	1 µg/mL	–
CN(C)[C@@H]1C(O)=C(C(N)=O)C(=O)[C@@]2(O)C(O)=C3C(=O)c4c(O)c5c(c(OC(F)(F)F)c4C[C@H]3C[C@@H]12)[C@@H]1[C@@H](CCN1C)CN5	8 µg/mL (≈ 13.1 µM)	8 µg/mL (≈ 13.1 µM)	0.0312 µg/mL (≈ 0.0513 µM)	≤ 0.0156 µg/mL	0.5 µg/mL (≈ 0.822 µM)	0.5 µg/mL (≈ 0.822 µM)	1 µg/mL (≈ 1.64 µM)	≤ 0.0156 µg/mL	0.125 µg/mL (≈ 0.205 µM)	≤ 0.0156 µg/mL	0.0312 µg/mL (≈ 0.0513 µM)	0.0625 µg/mL (≈ 0.103 µM)	0.25 µg/mL (≈ 0.411 µM)	2 µg/mL (≈ 3.29 µM)	≤ 0.0156 µg/mL	–
CN(C)[C@@H]1C(O)=C(C(N)=O)C(=O)[C@@]2(O)C(O)=C3C(=O)c4c(O)c5c(c(F)c4C[C@H]3C[C@@H]12)[C@@H]1[C@@H](CCN1C)CN5 (stereo in doubt; 10b)	–	8 µg/mL (≈ 14.7 µM)	–	–	–	1 µg/mL (≈ 1.84 µM)	–	0.125 µg/mL (≈ 0.23 µM)	–	–	1 µg/mL (≈ 1.84 µM)	0.5 µg/mL (≈ 0.922 µM)	–	–	–	MIC (Burkholderia cenocepacia): 32 µg/mL (≈ 59 µM); MIC (Enterococcus faecalis): 4 µg/mL (≈ 7.37 µM); MIC (Escherichia coli [1]): 0.25 µg/mL (≈ 0.461 µM); MIC (Enterobacter cloacae): 2 µg/mL (≈ 3.69 µM); MIC (Acinetobacter baumannii): 8 µg/mL (≈ 14.7 µM); MIC (Staphylococcus aureus [3]): 4 µg/mL (≈ 7.37 µM); MIC (Streptococcus pneumoniae): 0.125 µg/mL (≈ 0.23 µM); MIC [6]: 4 µg/mL (≈ 7.37 µM); MIC (Proteus mirabilis): 2 µg/mL (≈ 3.69 µM); MIC (Enterococcus faecium): 1 µg/mL (≈ 1.84 µM)
CN(C)[C@@H]1C(O)=C(C(N)=O)C(=O)[C@@]2(O)C(O)=C3C(=O)c4c(O)c5c(c(OC(F)(F)F)c4C[C@H]3C[C@@H]12)[C@@H]1[C@H](CN5)CC2CCCCN21 (stereo not given in full)	8 µg/mL (≈ 12.3 µM)	16 µg/mL (≈ 24.7 µM)	0.0312 µg/mL (≈ 0.0481 µM)	≤ 0.0156 µg/mL	4 µg/mL (≈ 6.17 µM)	4 µg/mL (≈ 6.17 µM)	2 µg/mL (≈ 3.08 µM)	≤ 0.0156 µg/mL	0.25 µg/mL (≈ 0.385 µM)	≤ 0.0156 µg/mL	0.125 µg/mL (≈ 0.193 µM)	0.0625 µg/mL (≈ 0.0964 µM)	1 µg/mL (≈ 1.54 µM)	4 µg/mL (≈ 6.17 µM)	≤ 0.0156 µg/mL	–
CN(C)[C@@H]1C(O)=C(C(N)=O)C(=O)[C@@]2(O)C(O)=C3C(=O)c4c(O)cccc4[C@@](C)(O)[C@H]3C[C@@H]12 [TETRACYCLINE]	–	> 32 µg/mL	> 32 µg/mL	1 µg/mL (≈ 2.25 µM)	> 32 µg/mL	8 µg/mL (≈ 18 µM)	> 32 µg/mL	–	64 µg/mL (≈ 144 µM)	–	> 64 µg/mL	0.125 µg/mL (≈ 0.281 µM)	–	> 32 µg/mL	–	–
